Experiments:
[1] = Volume of distribution at steady state in Sprague-Dawley rat at 1 mg/kg, iv by HPLC-MS/MS analysis; format: ADME, organism-based; details: in vivo, read-out: Vdss
Method in brief: (§1)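 Male Sprague-Dawley rats, 330–380 g, 9–10 weeks old, n = 3, jugular-cannulated 1 day ahead and fasted. Dosed iv 1.0 mg/kg or orally 5.0 mg/kg. Cannula blood was drawn at 0, 2, 5 (iv only), 15, 30 min and 1, 2, 4, 6, 8, 24 h. Plasma was assayed by HPLC-MS/MS, with non-compartmental analysis. The iv vehicle was DMA/propylene glycol (20/80, v/v).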

[2] = Volume of distribution at steady state in Beagle dog at 0.1 mg/kg, iv by HPLC-MS/MS analysis; format: ADME, organism-based, Canis lupus familiaris; details: in vivo, read-out: Vdss
Method in brief: (§2)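 Male Beagle dogs, 9–10 months old, n = 3, dosed iv 0.1 mg/kg or orally 0.5 mg/kg. Blood was drawn at 0, 2, 5 (iv only), 15, 30 min and 1, 2, 4, 6, 8, 24 h and kept on ice. Plasma was assayed by HPLC-MS/MS, with non-compartmental analysis. The iv formulation was a solution in DMA/propylene glycol (20/80, v/v).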

[3] = Half life in Sprague-Dawley rat at 5 mg/kg, po by HPLC-MS/MS analysis; format: ADME, organism-based; details: in vivo; method in brief: as §1
[4] = Tmax in Sprague-Dawley rat at 5 mg/kg, po by HPLC-MS/MS analysis; format: ADME, organism-based; details: in vivo; method in brief: as §1
[5] = Cmax in Sprague-Dawley rat at 5 mg/kg, po by HPLC-MS/MS analysis; format: ADME, organism-based; design: dose 5 mg/kg, route oral; details: in vivo; method in brief: as §1
[6] = AUC in Beagle dog at 0.5 mg/kg, po by HPLC-MS/MS analysis; format: ADME, organism-based, Canis lupus familiaris; details: in vivo; method in brief: as §2
[7] = AUC in Sprague-Dawley rat at 5 mg/kg, po by HPLC-MS/MS analysis; format: ADME, organism-based; details: in vivo; method in brief: as §1
[8] = Plasma clearance in Sprague-Dawley rat at 1 mg/kg, iv by HPLC-MS/MS analysis; format: ADME, organism-based; method in brief: as §1
[9] = Cytotoxicity against human HuH7 cells assessed as reduction in cell viability by MTS assay; format: cell-based, Huh-7
Method in brief: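 Viability of Huh-7 cells was read by MTS assay.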

[10] = target: T1, Nonstructural protein 5A (Hepatitis C virus) (UniProt Q5L478); assay: Potency index, ratio of daclatasvir EC50 to test compound EC50 for inhibition of NS5A in HCV genotype 1b infected in human HuH7 replicon cells; format: cell-based; details: Hepatitis C virus subtype 1b
T1 sequence (whole entry): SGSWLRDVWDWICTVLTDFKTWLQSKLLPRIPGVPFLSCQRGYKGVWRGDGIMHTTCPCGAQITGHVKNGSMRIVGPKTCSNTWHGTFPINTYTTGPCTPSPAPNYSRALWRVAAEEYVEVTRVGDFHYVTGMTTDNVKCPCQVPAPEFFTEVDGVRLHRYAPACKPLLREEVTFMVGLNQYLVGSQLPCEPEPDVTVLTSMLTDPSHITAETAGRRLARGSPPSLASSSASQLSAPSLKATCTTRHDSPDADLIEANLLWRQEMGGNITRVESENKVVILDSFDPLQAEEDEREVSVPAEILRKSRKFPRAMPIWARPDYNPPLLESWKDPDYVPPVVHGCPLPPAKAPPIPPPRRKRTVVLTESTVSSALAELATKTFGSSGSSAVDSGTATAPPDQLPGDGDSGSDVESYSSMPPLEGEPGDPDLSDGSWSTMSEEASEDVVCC

[11] = Plasma clearance in Beagle dog at 0.1 mg/kg, iv by HPLC-MS/MS analysis; format: ADME, organism-based, Canis lupus familiaris; method in brief: as §2
[12] = Half life in Sprague-Dawley rat at 1 mg/kg, iv by HPLC-MS/MS analysis; format: ADME, organism-based; details: in vivo; method in brief: as §1
[13] = Half life in Beagle dog at 0.1 mg/kg, iv by HPLC-MS/MS analysis; format: ADME, organism-based, Canis lupus familiaris; details: in vivo; method in brief: as §2
[14] = AUC in Sprague-Dawley rat at 1 mg/kg, iv by HPLC-MS/MS analysis; format: ADME, organism-based; details: in vivo; method in brief: as §1
[15] = AUC in Beagle dog at 0.1 mg/kg, iv by HPLC-MS/MS analysis; format: ADME, organism-based, Canis lupus familiaris; details: in vivo; method in brief: as §2
[16] = Cmax in Beagle dog at 0.5 mg/kg, po by HPLC-MS/MS analysis; format: ADME, organism-based, Canis lupus familiaris; design: dose 0.5 mg/kg, route oral; details: in vivo; method in brief: as §2
[17] = Tmax in Beagle dog at 0.5 mg/kg, po by HPLC-MS/MS analysis; format: ADME, organism-based, Canis lupus familiaris; details: in vivo; method in brief: as §2
[18] = Half life in Beagle dog at 0.5 mg/kg, po by HPLC-MS/MS analysis; format: ADME, organism-based, Canis lupus familiaris; details: in vivo; method in brief: as §2
[19] = Oral bioavailability in Sprague-Dawley rat at 5 mg/kg by HPLC-MS/MS analysis; format: ADME, organism-based; details: in vivo; method in brief: as §1
[20] = Oral bioavailability in Beagle dog at 0.5 mg/kg by HPLC-MS/MS analysis; format: ADME, organism-based, Canis lupus familiaris; details: in vivo; method in brief: as §2
[21] = Toxicity in Sprague-Dawley rat assessed as death at 1 mg/kg, iv; format: organism-based; details: in vivo
Method in brief: (§3)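 Male Sprague-Dawley rats, 330–380 g, 9–10 weeks old, n = 3, were quarantined 1 week and jugular-cannulated 1 day before dosing. They were fasted, then given a single intravenous (1.0 mg/kg; DMA/propylene glycol 20/80, v/v) or oral (5.0 mg/kg) dose. Deaths, body weight and clinical observations were monitored with blood sampling through 24 h.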

[22] = Toxicity in Beagle dog assessed as death at 0.1 mg/kg, iv; format: organism-based, Canis lupus familiaris; details: in vivo
Method in brief: (§4)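 Male Beagle dogs, 9–10 months old, n = 3, were given a single intravenous (0.1 mg/kg) or oral (0.5 mg/kg) dose. The intravenous solution was in DMA/propylene glycol (20/80, v/v). Dose volume was set by pre-dose body weight. Blood was sampled up to 24 h. Deaths, body weight and clinical observations were recorded during the pharmacokinetic study.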

[23] = Toxicity in Sprague-Dawley rat assessed as effect on body weight at 1 mg/kg, iv; format: organism-based; details: in vivo; method in brief: as §3
[24] = Toxicity in Beagle dog assessed as effect on clinical observations at 0.5 mg/kg, po; format: organism-based, Canis lupus familiaris; details: in vivo; method in brief: as §4
[25] = Toxicity in Beagle dog assessed as effect on body weight at 0.5 mg/kg, po; format: organism-based, Canis lupus familiaris; details: in vivo; method in brief: as §4
[26] = Toxicity in Beagle dog assessed as death at 0.5 mg/kg, po; format: organism-based, Canis lupus familiaris; details: in vivo; method in brief: as §4
[27] = Toxicity in Sprague-Dawley rat assessed as death at 5 mg/kg, po; format: organism-based; details: in vivo; method in brief: as §3
[28] = Toxicity in Sprague-Dawley rat assessed as effect on body weight at 5 mg/kg, po; format: organism-based; details: in vivo; method in brief: as §3
[29] = Toxicity in Sprague-Dawley rat assessed as effect on clinical observations at 5 mg/kg, po; format: organism-based; details: in vivo; method in brief: as §3
[30] = Toxicity in Beagle dog assessed as effect on body weight at 0.1 mg/kg, iv; format: organism-based, Canis lupus familiaris; details: in vivo; method in brief: as §4
[31] = Toxicity in Sprague-Dawley rat assessed as effect on clinical observations at 1 mg/kg, iv; format: organism-based; details: in vivo; method in brief: as §3
[32] = Toxicity in Beagle dog assessed as effect on clinical observations at 0.1 mg/kg, iv; format: organism-based, Canis lupus familiaris; details: in vivo; method in brief: as §4

## O=C(N[C@@H](C(=O)N1CCC[C@H]1c1ncc(-c2ccc(-c3ccc(-c4cnc([C@@H]5CCCN5C(=O)[C@H](NC(=O)C5CC5)c5ccccc5)s4)cc3)cc2)s1)c1ccccc1)C1CC1
[1]
  Vd: 1.3 L/kg
[2]
  Vd: 1.6 L/kg
[3]
  half-life: 20.4 h
[4]
  Tmax: 3.3 h
[5]
  Cmax: 305 ng/mL
[6]
  AUC: 1620 ng·h/mL
[7]
  AUC: 14500 ng·h/mL
[8]
  clearance: 1.1 mL/min/kg
[9]
  CC50: > 50 µM
[10]
  Ratio EC50: 3
[11]
  clearance: 1.3 mL/min/kg
[12]
  half-life: 18.3 h
[13]
  half-life: 19.2 h
[14]
  AUC: 16300 ng·h/mL
[15]
  AUC: 1390 ng·h/mL
[16]
  Cmax: 94.9 ng/mL
[17]
  Tmax: 2.5 h
[18]
  half-life: 21.4 h
[19]
  bioavailability: 22%
[20]
  bioavailability: 23.3%
[21]
  Activity: Non-Toxic
[22]
  Activity: Non-Toxic
[23]
  Activity: Non-Toxic
[24]
  Activity: Non-Toxic
[25]
  Activity: Non-Toxic
[26]
  Activity: Non-Toxic
[27]
  Activity: Non-Toxic
[28]
  Activity: Non-Toxic
[29]
  Activity: Non-Toxic
[30]
  Activity: Non-Toxic
[31]
  Activity: Non-Toxic
[32]
  Activity: Non-Toxic

Source: ChEMBL document CHEMBL4387700, “A novel, potent, and orally bioavailable thiazole HCV NS5A inhibitor for the treatment of hepatitis C virus” (Eur J Med Chem, 2019)
